Assays:
Plasmodium falciparum [1] = assay: Antimalarial activity against chloroquine-sensitive Plasmodium falciparum D6 after 72 hrs by MSF assay; type: functional, organism-based; settings: D6, 72 h
[2] = biological target: Botulinum neurotoxin type A (Clostridium botulinum) (UniProt P0DPI0); assay: Inhibition of Clostridium botulinum recombinant BoNT/A light chain at […] by reverse-phase HPLC analysis
How it was run: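 Recombinant BoNT/A light chain was tested with a synthetic SNAP-25 187–203 peptide substrate (N-acetylated, C-aminated). The mix held 40 mM HEPES-0.05% Tween pH 7.3, 0.5 mg/ml BSA, 1 mM DTT, excess zinc and 20 µM inhibitor, at 37 °C, quenched with TFA. Cleaved and uncleaved peptide were separated by reverse-phase HPLC, and peak areas gave reaction rates and % inhibition.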

Plasmodium falciparum [3] = assay: Antimalarial activity against chloroquine-resistant Plasmodium falciparum W2 after 72 hrs by MSF assay; type: functional, organism-based; settings: W2, 72 h
[4] = Selectivity index, ratio of IC50 for human HepG2 cells to IC50 for Plasmodium falciparum TM91C235; type: toxicity, cell-based; settings: read-out: Ratio IC50
[5] = Selectivity index, ratio of IC50 for human HepG2 cells to IC50 for Plasmodium falciparum W2; type: toxicity, cell-based; settings: read-out: Ratio IC50
[6] = Selectivity index, ratio of IC50 for human HepG2 cells to IC50 for Plasmodium falciparum D2; type: toxicity, cell-based; settings: read-out: Ratio IC50
HepG2 = assay: Cytotoxicity against human HepG2 cells after 48 hrs by MTT assay; type: cell-based; settings: HepG2, 48 h
Plasmodium falciparum [7] = assay: Antimalarial activity against multi drug resistant Plasmodium falciparum TM91C235 after 72 hrs by MSF assay; type: functional, organism-based; settings: TM91C235, 72 h
[8] = (§1) Half life in human liver microsomes at 10 uM by LC-MS/MS analysis; type: ADME, Microsome; settings: liver microsomes
[9] = (§2) Half life in mouse liver microsomes at 10 uM by LC-MS/MS analysis; type: ADME, Microsome; settings: liver microsomes
Plasmodium falciparum [10] = assay: Ratio of mefloquine IC50 to compound IC50 against Plasmodium falciparum TM91C235; type: functional
Liver = assay: as §2; type: ADME, Microsome; settings: microsomes, 10 µM
Plasmodium falciparum [11] = assay: Antimalarial activity against multidrug-resistant Plasmodium falciparum TM90C2B after 72 hrs by MSF assay; type: functional, organism-based
Plasmodium falciparum [12] = assay: Antimalarial activity against multidrug-resistant Plasmodium falciparum TM90C2A after 72 hrs by MSF assay; type: functional, organism-based
How it was run: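 P. falciparum cultures at late-ring or early-trophozoite stage, 0.3% starting parasitemia and 2% hematocrit, were grown in plates predosed with quadruplicate 12-point two-fold dilutions in DMSO (final […]). Incubation was 72 h at 37 °C in 5% CO2/5% O2/90% N2. Lysis buffer with SYBR Green I (final 10x) was added, then 24 h dark at room temperature and fluorescence read. IC50/IC90 came from sigmoidal variable-slope nonlinear regression.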

Liver microsomes = assay: as §1; type: ADME, Microsome; settings: microsomes, 10 µM

Botulinum neurotoxin type A (Clostridium botulinum), sequence (P0DPI0 2-448 limits assumed): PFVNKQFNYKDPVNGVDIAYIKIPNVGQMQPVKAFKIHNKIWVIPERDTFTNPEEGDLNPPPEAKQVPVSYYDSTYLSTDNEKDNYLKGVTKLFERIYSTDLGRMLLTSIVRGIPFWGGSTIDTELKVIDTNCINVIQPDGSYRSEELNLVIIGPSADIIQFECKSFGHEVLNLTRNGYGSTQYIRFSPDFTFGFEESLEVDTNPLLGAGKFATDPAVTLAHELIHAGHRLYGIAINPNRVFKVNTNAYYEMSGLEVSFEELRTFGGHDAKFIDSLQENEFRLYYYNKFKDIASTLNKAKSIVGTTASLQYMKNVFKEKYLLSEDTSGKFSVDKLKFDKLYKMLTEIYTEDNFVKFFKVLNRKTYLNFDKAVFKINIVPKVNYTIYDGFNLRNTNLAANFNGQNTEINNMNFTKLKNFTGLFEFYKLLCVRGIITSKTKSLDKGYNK

Compound	IC50 (Plasmodium falciparum [1])	inhibition [2]	IC50 (Plasmodium falciparum [3])	selectivity ratio [4]	selectivity ratio [5]	selectivity ratio [6]	IC50 (HepG2)	IC50 (Plasmodium falciparum [7])	half-life at 10 µM [8]	half-life at 10 µM [9]	Ratio IC50 (Plasmodium falciparum [10])	IC90 (Plasmodium falciparum [1])	t1/2 (Liver)	IC50 (Plasmodium falciparum [11])	IC90 (Plasmodium falciparum [11])	IC50 (Plasmodium falciparum [12])	IC90 (Plasmodium falciparum [7])	t1/2 (Liver microsomes)	IC90 (Plasmodium falciparum [3])
Fc1ccc(CNCCCNc2ccnc3cc(Cl)ccc23)cc1	13.1 nM	50.1%	49.4 nM	185	110	415	5430 nM	29.4 nM											
Clc1ccc2c(NCCCNCc3ccccc3)ccnc2c1	17.2 nM	51.8%	52.2 nM	73	56	169	2910 nM	39.9 nM	1 h	1 h									
Clc1ccc2c(NCCNCc3ccncc3)ccnc2c1	60.7 nM	24%	375 nM	752	409	2530	153000 nM	204 nM											
CC(C)(C)c1ccc(CNCCCNc2ccnc3cc(Cl)ccc23)cc1	21.7 nM	50.3%	48.4 nM	68	45	100	2170 nM	31.9 nM											
Clc1ccc2c(NCCNCc3ccc(Br)cc3)ccnc2c1	4.1 nM	69%	9.47 nM	660	695	1610	6580 nM	9.98 nM	1 h	1 h	4								
CC(C)(C)c1ccc(CNCCNc2ccnc3cc(Cl)ccc23)cc1	24.2 nM	47%	42.4 nM	419	245	429	10400 nM	24.7 nM											
Clc1ccc2c(NCCNCc3cccnc3)ccnc2c1	53.4 nM	25%	225 nM	882	426	1800	95900 nM	109 nM											
Clc1ccc2c(NCCCNCc3cccnc3)ccnc2c1		39.9%	260 nM	317	90		23300 nM	73.4 nM	1 h	1 h									
Clc1ccc2c(NCCNCc3ccccc3)ccnc2c1	6.41 nM	52%	10.9 nM				19400 nM	7.38 nM	1 h			9.62 nM	0.383 h	9.3 nM	12.5 nM	9.94 nM	9.3 nM		
COc1ccncc1CNCCNc1ccnc2cc(Cl)ccc12		19%	19 nM					7.29 nM					0.383 h					0.633 h	
CCN(CC)CCCC(C)Nc1ccnc2cc(Cl)ccc12 (centres undefined) [CHLOROQUINE PHOSPHATE]		7%										19.2 nM			602 nM		476 nM		942 nM
COc1ccncc1CNCCCNc1ccnc2cc(Cl)ccc12	4.76 nM	43.2%	86.9 nM	93	57	1040	4970 nM	53.2 nM	1 h	1 h									
Clc1ccc2c(NCCNCc3cnccc3Cl)ccnc2c1	63.8 nM	23%	141 nM	78	46	102	6500 nM	83.3 nM					0.617 h					0.167 h	
COc1ccc(CNCCCNc2ccnc3cc(Cl)ccc23)cc1	6.18 nM	14%	56.2 nM	95	86	778	4810 nM	50.6 nM					0.3 h					1 h	
Clc1ccc2c(NCCCNCc3cnccc3Cl)ccnc2c1	25.7 nM	35.9%	73 nM	121	52	146	3760 nM	31 nM					0.317 h					0.267 h	
O[C@@H](c1cc(C(F)(F)F)nc2c(C(F)(F)F)cccc12)[C@H]1CCCCN1 (racemic)		28%										43.6 nM				51.1 nM			
C[C@@H]1CC[C@H]2[C@@H](C)C(=O)O[C@@H]3O[C@@]4(C)CC[C@@H]1[C@]32OO4 [ARTEMISININ]	9 nM		6.7 nM					13 nM											
Clc1ccc2c(NCCCNCc3ccncc3)ccnc2c1	8.65 nM	42.3%	204 nM	469	176	4150	35900 nM	76.4 nM					0.15 h					0.15 h	
Fc1ccc(CNCCNc2ccnc3cc(Cl)ccc23)cc1	26.4 nM	68%	45.8 nM	291	350	608	16000 nM	55.2 nM											
COc1ccc(CNCCNc2ccnc3cc(Cl)ccc23)cc1	3.22 nM	18%	14.3 nM	362	406	1810	5820 nM	16.1 nM			4		0.1 h					0.45 h	
Clc1ccc2c(NCCCNCc3ccc(Br)cc3)ccnc2c1	3.95 nM	68%	5.93 nM				4950 nM	6.18 nM	1 h	1 h		4.45 nM		7.91 nM	12.1 nM	7.16 nM	7.66 nM		7.41 nM
